Screening results from PubChem.
Most compounds without a hit are left out; they make up all but 4.3% or so of the library.
Rtt109 HAT inh: inhibitors of Candida albicans Rtt109/Vps75 histone acetyltransferase; Q5AAJ8; purified Rtt109/Vps75, ThioGlo CoA-SH fluorescence, 4 h; inhibition, % at 34.9 µM; 330,000 compounds, 0.16% hits; AID 540336;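 active = inhibition of at least 50% in every replicate; inconclusive = best replicate reaches 50% inhibition but some replicates fall short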
Target sequence (Q5AAJ8 whole entry, looked up): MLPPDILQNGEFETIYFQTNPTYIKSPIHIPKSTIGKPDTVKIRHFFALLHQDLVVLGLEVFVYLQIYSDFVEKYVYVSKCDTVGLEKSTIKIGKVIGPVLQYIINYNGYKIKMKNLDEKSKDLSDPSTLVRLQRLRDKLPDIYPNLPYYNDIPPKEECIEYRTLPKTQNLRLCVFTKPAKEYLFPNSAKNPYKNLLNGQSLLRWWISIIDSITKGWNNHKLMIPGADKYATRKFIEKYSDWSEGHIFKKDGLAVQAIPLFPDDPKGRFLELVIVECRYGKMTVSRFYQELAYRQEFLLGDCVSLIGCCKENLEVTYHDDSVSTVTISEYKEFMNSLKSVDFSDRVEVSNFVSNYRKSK
CAL PDZ FP-1: blocks peptide binding to human CAL PDZ domain; Q9HD26; purified CAL PDZ, TMR-peptide fluorescence polarization, 1 h; inhibition, % at 20 µM; 330,000 compounds, 0.02% hits;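 active = highest replicate inhibition of at least 40%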;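 also: plate controls were DMSO neutral control wells for no effect and unlabeled competitor peptide control wells for full effect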
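System: purified tagged CAL PDZ domain construct (CerCALP). Schedule: 1 h incubation at room temperature before polarization reading. Medium: 25 mM sodium phosphate pH 7.4, 150 mM NaCl, TCEP, IgG, Thesit. Read-out: percent inhibition from loss of millipolarization. Measured by: FP readout, S and P plane fluorescence. Probe or stimulus: fluorescent TMR peptide probe.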
CAL PDZ FP-2: inhibitors of human CAL PDZ peptide binding. Q9HD26. inhibition, % at 24.9 µM. 300,000 compounds, 0.92% hits. AID 602252. purified CAL PDZ, TMR-peptide fluorescence polarization, 1 h;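 active = mean inhibition of at least 30% with at least half of replicates also reaching 30%; inconclusive = no clear call, values can overlap the other calls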;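 also: 0% = DMSO neutral control and 100% = excess unlabeled competitor peptide PRC23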
Dyrk1A ADPGlo: blocks rat Dyrk1A kinase activity | Q63470 | ADP-Glo luminescence, NFATc1 peptide | inhibition, % at 12.5 µM | 310,000 compounds, 0.43% hits; in the data active = inhibition above about 50%;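 also: plate controls were vehicle with enzyme for no effect and no enzyme for full effect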
ALR inh: inhibitors of human sulfhydryl oxidase ALR | P55789 | inhibition, % (concentration not given with the values) | 290,000 compounds, 3.8% hits | purified ALR, DTT oxidation, H2O2 HRP-luminol luminescence;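 active = mean replicate inhibition above about 79%, with every replicate also reaching it, limit read from the data; inconclusive = only one of the two criteria met; inactive = mean below limit and not every replicate reaching it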
Target sequence (P55789 whole entry, looked up): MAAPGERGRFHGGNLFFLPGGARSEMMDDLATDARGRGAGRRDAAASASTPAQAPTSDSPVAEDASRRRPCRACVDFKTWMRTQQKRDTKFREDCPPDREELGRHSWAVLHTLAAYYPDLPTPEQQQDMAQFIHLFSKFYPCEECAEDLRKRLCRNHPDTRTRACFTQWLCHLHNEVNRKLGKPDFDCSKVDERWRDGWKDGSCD
* marks the source's active call; other numbers are inactive results; ? = inconclusive; · = no result given.

SMILES	Rtt109 HAT inh	CAL PDZ FP-1	CAL PDZ FP-2	Dyrk1A ADPGlo	ALR inh
COc1ccc(N2CCN(C(=O)CS(=O)Cc3nc(-c4ccc(OC)c(OC)c4)oc3C)CC2)cc1 (stereo not drawn)	-2.5	-3.7	-3.5	2.0	-1.7
COc1ccccc1CNC(=O)c1ccc(NS(=O)(=O)c2cccs2)cc1	10.2	-2.7	-2.8	-8.1	-31.9
COc1ccc(C)cc1NCc1ccc(OC)c(C)c1OC	5.7	0.5	-0.7	3.6	76.8*
CCOC(=O)C1CCCN(CC(O)COCc2ccccc2OC)C1 (stereo not drawn)	0.9	0.2	1.1	·	0.7
COC1=C/C(=C/c2c(O)c(C#N)c3ccccn23)C=CC1=O	-19.7	-0.7	-10.3	26.8	91.2*
CC1CCN(CCC(=O)N/N=C/c2ccc([N+](=O)[O-])cc2)CC1	-5.3	1.0	162.6*	-0.3	-1.3
COc1ccc(OC)c2c1cc(C(=O)N[C@H](C(=O)N1CCC(C(=O)O)CC1)C(C)C)n2C	-4.8	-0.4	-5.3	6.8	20.1
Cc1ccc(NNC(=O)c2ccno2)cc1Cl	3.2	-1.2	·	-3.3	98.5*
C=CCOc1ccc(/C=N/NC(=O)c2c(C)nc3ccc(Cl)cn23)cc1	1.8	·	-0.4	2.5	-7.6
O=C(OCn1ncc(Cl)c(Cl)c1=O)c1cccc(C(F)(F)F)c1	5.9	0.6	0.0	3.3	97.1*
O=C1NC(=Nc2ccccc2)SC1(CO)CO	5.2	·	-4.5	0.7	-0.5
COC(=O)c1c(NC(=O)/C=C/C(=O)O)sc(C)c1-c1ccc(C(C)C)cc1	5.4	-1.2	-1.4	-8.3	33.3
COc1cc(SC)ccc1C(=O)N1CCN(c2ccc(O)cc2)CC1	-1.3	-0.1	·	-2.4	98.7*
COc1ccc(N2CCN(C(=O)c3ccc(C)cc3Cl)CC2)cc1	-7.3	0.0	-3.3	2.4	92.4*
COc1c(C(=O)Nc2ccc(Br)cn2)ccc2ccccc12	-5.6	-1.0	-1.5	2.3	-27.5
Cc1cccc(Nc2ncnc3nc[nH]c23)c1	-3.3	-1.7	·	19.5	94.7*
COC(=O)c1c(SCC(=O)Nc2ccc(C)cc2)nc(=O)[nH]c1C	-4.6	-0.3	5.0	1.9	52.5
COc1ccc(NC(=O)CSc2nc3c(c(-c4cccs4)c2C#N)CN(C)CC3)cc1OC	?	-3.1	-3.2	-1.1	99.3*
CN(CC(=O)Nc1ccc(S(=O)(=O)N2CCOCC2)cc1)Cc1ccc(F)cc1	-7.6	0.1	-4.6	·	·
Cc1c(C)n(CC(O)CNc2ccccc2)c2ccccc12 (stereo not drawn)	-9.6	-8.2	-7.3	-4.1	98.1*
S=C(Nc1ccc2c(c1)OCO2)N1CCN(Cc2ccco2)CC1	16.7	-0.1	·	6.3	7.8
COc1cccc(-n2c(C)cc(/C=C3/C(=N)N4C(=NC3=O)SN=C4S(C)(=O)=O)c2C)c1	-1.6	-5.7	22.9	1.0	96.7*
CC(C)Cc1csc(NC(=O)c2ccccc2Cl)c1C(=O)O	-1.8	0.7	2.0	-2.5	96.3*
O=C(c1cc(-c2ccc(Cl)cc2)n[nH]1)N1CCc2ccccc2C1	3.0	-1.2	-1.1	·	-9.8
CCCCCn1c(=NC(C)=O)c(C#N)cc2c(=O)n3ccccc3nc21	-11.0	-0.8	·	3.7	14.4
SMILES	Rtt109 HAT inh	CAL PDZ FP-1	CAL PDZ FP-2	Dyrk1A ADPGlo	ALR inh
O=C(CSc1ccc2c(c1)OCCO2)Nc1cccnc1	5.5	0.4	·	-1.2	98.7*
COc1ccc(-c2nc(CS(=O)CC(=O)NCc3ccc(Cl)cc3)c(C)o2)cc1 (stereo not drawn)	-7.2	1.1	4.3	3.8	99.1*
COc1ccccc1CNC(=O)CN1C(=O)NC(c2ccccc2)(c2ccc(C)c(C)c2)C1=O (stereo not drawn)	0.9	0.7	6.6	-9.0	·
CCOc1ccc(-c2csc(NC(=O)CSCC(=O)O)n2)c2ccccc12	5.2	·	-0.7	-1.0	44.0
CCCCNC(=O)Nc1ccccc1CC	-0.1	3.9	69.1*	-1.0	22.0
O=C(Nc1ccccc1O)N1c2ccccc2Sc2ccccc21	-3.1	·	2.8	7.4	83.8*
CCN(CC)c1ccc(/C=C/c2ccc3ccc(OC)cc3[n+]2CC)cc1	-8.3	-1.2	-17.7	7.9	99.1*
COc1cccc(C(=O)N(Cc2ccc(N(C)C)cc2)C2CCS(=O)(=O)C2)c1 (stereo not drawn)	2.9	·	-5.6	9.2	88.1*
Cn1c(CNC(=O)CNC(=O)c2ccc(C(C)(C)C)cc2)cc(=O)n(C)c1=O	0.4	-1.1	·	-1.2	-3.8
Cc1c(C#N)c(NC(=O)CCl)n(Cc2ccccc2)c1C	-14.1	-1.0	0.4	-13.1	96.1*
Cc1ccc(OC(C)C(=O)N(C)Cc2ccccc2)c([N+](=O)[O-])n1 (stereo not drawn)	4.0	-0.3	·	-2.2	0.6
Cc1ccc([N+](=O)[O-])cc1-c1[nH]c(-c2ccc(O)c(O)c2)nc1-c1ccccc1	2.2	0.5	·	1.8	96.7*
CC(C)C1C(C#N)=C(N)Oc2n[nH]c(-c3cccs3)c21 (stereo not drawn)	7.6	-0.9	54.5*	12.1	82.2*
COc1ccc(/C=C/C(=O)OCC(=O)Nc2c(C)cccc2C)cc1	13.2	-1.9	0.9	-1.2	-7.8
COc1ccc(/C=C/C(=O)NNC(=O)C(C)Oc2ccccc2F)cc1OC (stereo not drawn)	-28.3	0.2	-3.5	·	-5.9
O=C(CCS(=O)(=O)c1ccccc1)NCCS(=O)(=O)c1ccccc1	-6.1	0.2	-1.1	3.8	-3.0
CSc1nc(N)nc2c1ncn2CC(=O)NCC1CCCO1 (stereo not drawn)	-0.8	0.0	-2.1	-2.7	·
CC(C)c1ccc(-n2cnn(-c3ncccc3[N+](=O)[O-])c2=O)cc1	2.9	-2.7	0.9	1.2	·
COc1cccc(/C=C2\N=C3CCCCCN3C2=O)c1	-1.7	-0.7	-2.6	2.9	4.2
Oc1[nH]c2ccccc2c1C=Nc1ccccc1	-1.6	-0.1	-2.7	-2.9	·
COc1ccc(C(=O)N/C(=C\c2cn(C)c3ccccc23)C(=O)NCCN2CCOCC2)cc1OC	20.6	-3.1	-6.1	-3.2	6.8
CCC(O)CC(C(=O)NNc1ccccc1)C(=O)NNc1ccccc1 (stereo not drawn)	-0.2	-0.2	0.6	1.3	98.6*
Cc1cc(Cl)ccc1NC(=S)N1CCN(C(=O)c2ccco2)CC1	2.6	-0.3	2.1	-2.3	-2.2
COc1ccc(-c2nc(CSCC(=O)NC3CCCc4ccccc43)c(C)o2)cc1OC (stereo not drawn)	-1.7	-3.5	-1.5	-5.5	·
CCCCn1c(N)c(N(CCOC)C(=O)c2ccc(S(=O)(=O)N3CCCCC3)cc2)c(=O)[nH]c1=O	0.1	-1.3	2.4	1.6	-2.3
COc1ccc(-c2cc(OC)c3c(C)oc(C)c3c(=O)c2)cc1OC	4.3	-1.7	-4.4	-5.4	-0.9
